Reference: ChEMBL document CHEMBL1240399

Key:
[1] = substrate: O=C(Cc1cccs1)N[C@@H]1C(=O)N2C(C(=O)O)=C(/C=C/c3ccc([N+](=O)[O-])cc3[N+](=O)[O-])CS[C@H]12; assay: (§1) Activity of Pseudomonas aeruginosa GES-13 beta lactamase assessed as hydrolysis by spectrometry
In short: (§2)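 GES-13 expressed in E. coli(pB-ges13), released by sonication in 20 mM Tris pH 8.0, purified by Q-Sepharose (0–1 M NaCl gradient) then S-Sepharose after dialysis against 20 mM MES pH 6.0 (eluted 400–500 mM NaCl); >95% pure by SDS-PAGE. Hydrolysis of penicillin G, nitrocefin, cephalothin, cefotaxime, ceftazidime, aztreonam and imipenem followed spectrophotometrically; kinetic parameters derived.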

[2] = substrate: C[C@@H](O)[C@H]1C(=O)N2C(C(=O)O)=C(SCCNC=N)C[C@H]12; assay: as §1; in short: as §2
[3] = substrate: CC(C)(O/N=C(\C(=O)N[C@@H]1C(=O)N2C(C(=O)[O-])=C(C[n+]3ccccc3)CS[C@H]12)c1csc(N)n1)C(=O)O; assay: as §1; in short: as §2
[4] = substrate: C[C@H]1[C@H](NC(=O)/C(=N\OC(C)(C)C(=O)O)c2csc(N)n2)C(=O)N1S(=O)(=O)O; assay: as §1; in short: as §2
[5] = substrate: CC1(C)S[C@@H]2[C@H](NC(=O)Cc3ccccc3)C(=O)N2[C@H]1C(=O)O; assay: as §1; in short: as §2
[6] = substrate: CO/N=C(\C(=O)N[C@@H]1C(=O)N2C(C(=O)O)=C(COC(C)=O)CS[C@H]12)c1csc(N)n1; assay: as §1; in short: as §2
[7] = substrate: O=C(Cc1cccs1)N[C@@H]1C(=O)N2C(C(=O)O)=C(/C=C/c3ccc([N+](=O)[O-])cc3[N+](=O)[O-])CS[C@H]12; assay: (§3) Ratio of Kcat/Km for Pseudomonas aeruginosa GES-13 beta lactamase assessed as hydrolysis by spectrometry; in short: as §2
[8] = substrate: CC(C)(O/N=C(\C(=O)N[C@@H]1C(=O)N2C(C(=O)[O-])=C(C[n+]3ccccc3)CS[C@H]12)c1csc(N)n1)C(=O)O; assay: as §3; in short: as §2
[9] = substrate: C[C@H]1[C@H](NC(=O)/C(=N\OC(C)(C)C(=O)O)c2csc(N)n2)C(=O)N1S(=O)(=O)O; assay: as §3; in short: as §2
[10] = substrate: CC(=O)OCC1=C(C(=O)O)N2C(=O)[C@@H](NC(=O)Cc3cccs3)[C@H]2SC1; assay: as §3; in short: as §2
[11] = substrate: CC1(C)S[C@@H]2[C@H](NC(=O)Cc3ccccc3)C(=O)N2[C@H]1C(=O)O; assay: as §3; in short: as §2
[12] = substrate: CO/N=C(\C(=O)N[C@@H]1C(=O)N2C(C(=O)O)=C(COC(C)=O)CS[C@H]12)c1csc(N)n1; assay: as §3; in short: as §2

B1: Beta-lactamase GES-13 (Pseudomonas aeruginosa), D1MIX9 (protein)
chain: MRFIHALLLAGIAHSAYASEKLTFKTDLEKLEREKAAQIGVAIVDPQGEIVAGHRMAQRFAMCSTFKFPLAALVFERIDSGTERGDRKLSYGPDMIVKWSPATERFLASGHMTVLEAAQAAVQLSDNGATNLLLREIGGPAAMTQYFRKIGDSVSRLDRKEPEMNDNTPGDLRDTTTPIAMARTVAKVLYGGALTSTSTHTIERWLIGNQTGDATLRAGFPKDWVVGEKTGTCANGGRNDIGFFKAQERDYAVAVYTTAPKLSAVERDELVASVGQVITQLILSTDK
For B1, the Km [1] was 197 µM, the kcat [1] was 29.3 s⁻¹ and the kcat [2] was less than 0.01 s⁻¹. The Km [3] was 229 µM, the kcat [3] was 30.4 s⁻¹ and the Km [4] was 405 µM. For the same protein, the kcat [4] was 35.6 s⁻¹, the Km [5] was 139 µM and the kcat [5] was 13.5 s⁻¹. It also gave a Km [6] of 63 µM, a kcat [6] of 69 s⁻¹ and a kcat/Km [7] of 150000 M⁻¹ s⁻¹. It also gave a kcat/Km [8] of 130000 M⁻¹ s⁻¹, a kcat/Km [9] of 90000 M⁻¹ s⁻¹ and a kcat/Km [10] of 100000 M⁻¹ s⁻¹. The kcat/Km [11] was 100000 M⁻¹ s⁻¹ and the kcat/Km [12] was 1.09e+06 M⁻¹ s⁻¹.
